Assay results as given in ChEMBL document CHEMBL1124652, “Resolved 6,7,8,9-tetrahydro-N,N-dimethyl-3H-benz[e]indol-8-amine: central dopamine and serotonin receptor stimulating properties” (J Med Chem, 1989).
The source made the active and inactive calls. No cut-off for these calls is given here.

Experiments:
Rattus norvegicus [1] = assay: Effect of compound on 5-Hydroxy tryptamine accumulation upon subcutaneous administration in the corpus striatum of rat brain; format: functional; conditions: sc
Rattus norvegicus [2] = assay: Effect on motor activity in rats at a dose of 12.5 uM/Kg; format: functional
Rattus norvegicus [3] = assay: Effect on Dopa accumulation upon subcutaneous administration in the corpus striatum of rat brain; format: functional; conditions: sc
Rattus norvegicus [4] = assay: Effect of compound on 5-Hydroxy tryptamine accumulation upon subcutaneous administration in the limbic system of rat brain; format: functional; conditions: sc
Rattus norvegicus [5] = assay: Effect of compound on 5-Hydroxy tryptamine accumulation upon subcutaneous administration in the hemisphere of rat brain; format: functional; conditions: sc
Rattus norvegicus [6] = assay: Effect on Dopa accumulation upon subcutaneous administration in the limbic system of rat brain; format: functional; conditions: sc
D(1A) dopamine receptor [7] = target: T1, D(1A) dopamine receptor (Rattus norvegicus, UniProt P18901); assay: In vitro binding activity against dopamine receptor D1 from homogenized rat brain, using [3H]SCH-23390 as the radioligand.
T1 sequence (P18901 whole entry): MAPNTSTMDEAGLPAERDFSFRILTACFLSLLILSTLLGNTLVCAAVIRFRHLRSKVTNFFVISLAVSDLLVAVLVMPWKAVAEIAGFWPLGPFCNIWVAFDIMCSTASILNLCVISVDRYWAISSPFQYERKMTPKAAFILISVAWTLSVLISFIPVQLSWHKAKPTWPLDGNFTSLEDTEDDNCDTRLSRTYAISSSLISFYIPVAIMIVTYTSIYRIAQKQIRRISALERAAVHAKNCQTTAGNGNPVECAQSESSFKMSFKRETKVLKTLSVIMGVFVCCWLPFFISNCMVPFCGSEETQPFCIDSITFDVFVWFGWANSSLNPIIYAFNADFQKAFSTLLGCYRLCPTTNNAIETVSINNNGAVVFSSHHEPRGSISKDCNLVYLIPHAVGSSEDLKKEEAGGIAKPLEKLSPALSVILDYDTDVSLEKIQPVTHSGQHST
Outline: (§1)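 Rat striatal membranes prepared in 50 mM potassium phosphate pH 7.4 and centrifuged at 25000g. Incubated with 0.2 nM [3H]SCH 23390 (1 mg original tissue) for 60 min at 30 °C, then separated by rapid filtration. Specific binding defined with 1 μM cis-(Z)-flupentixol.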

Rattus norvegicus [8] = assay: Effect on Dopa accumulation upon subcutaneous administration in the hemispheres of rat brain; format: functional; conditions: sc
Rattus norvegicus [9] = assay: Effect on motor activity in rats at a dose of 2 uM/Kg; format: functional
Rattus norvegicus [10] = assay: Effect on Dopa accumulation upon subcutaneous administration in the hemispheres of rat brain (partial response); format: functional; conditions: sc
Rattus norvegicus [11] = assay: Effect of compound on 5-Hydroxy transaminase accumulation upon subcutaneous administration in the hemisphere of rat brain; format: functional; conditions: sc
Outline: (§2)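 Male Sprague-Dawley rats (200-300 g) were dosed subcutaneously at 5 mL/kg with neutral-pH solutions. Dose-response curves used four to six dose levels (n = 4) per substance and per brain area, up to 50 μmol/kg. 5-HTP was measured in dissected brain regions by HPLC with electrochemical detection, and ED50 values were derived from the curves.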

Rattus norvegicus [12] = assay: Effect on Dopa accumulation upon subcutaneous administration in the hemispheres of rat brain; I - inactive at highest dose (50 umol/kg); format: functional, organism-based
Rattus norvegicus [13] = assay: Effect of compound on 5-Hydroxy transaminase accumulation upon subcutaneous administration in the limbic system of rat brain; format: functional; conditions: sc; outline: as §2
Rattus norvegicus [14] = assay: Effect on Dopa accumulation upon subcutaneous administration in the limbic system of rat brain; I - inactive at highest dose (50 umol/kg); format: functional, organism-based
Rattus norvegicus [15] = assay: Effect of compound on 5-Hydroxy transaminase accumulation upon subcutaneous administration in the corpus striatum of rat brain; format: functional; conditions: sc
Outline: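 Male Sprague-Dawley rats (200-300 g) received the compound subcutaneously at 5 mL/kg in neutral-pH solution, at four to six dose levels up to 50 μmol/kg (n = 4 per dose). 5-HTP in the corpus striatum was measured by HPLC with electrochemical detection. A separate dose-response curve per substance and brain area gave ED50 values.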

Rattus norvegicus [16] = species on record: Rattus norvegicus; assay: […]; format: functional, organism-based; conditions: Striatum
Rattus norvegicus [17] = assay: Effect of compound on 5-Hydroxy tryptamine accumulation upon subcutaneous administration in the hemisphere of rat brain (partial response); format: functional; conditions: sc
Rattus norvegicus [18] = assay: Effect on motor activity in rats at a dose of 4 uM/Kg; format: functional
Rattus norvegicus [19] = assay: Effect of compound on 5-Hydroxy transaminase accumulation upon subcutaneous administration in the limbic system of rat brain; I - inactive at highest dose (50 umol/kg); format: functional, organism-based
Rattus norvegicus [20] = assay: Effect of compound on 5-Hydroxy transaminase accumulation upon subcutaneous administration in the hemisphere of rat brain; I - inactive at highest dose (50 umol/kg); format: functional, organism-based
Rattus norvegicus [21] = assay: Effect of compound on 5-Hydroxy transaminase accumulation upon subcutaneous administration in the corpus striatum of rat brain; I - inactive at highest dose (50 umol/kg); format: functional, organism-based
[22] = target: T2, 5-hydroxytryptamine receptor 1A (Rattus norvegicus, UniProt P19327); assay: In vitro binding activity against 5-hydroxytryptamine 1A receptor from homogenized rat brain, using [3H]-8-OH-DPAT as the radioligand
T2 sequence (P19327 whole entry): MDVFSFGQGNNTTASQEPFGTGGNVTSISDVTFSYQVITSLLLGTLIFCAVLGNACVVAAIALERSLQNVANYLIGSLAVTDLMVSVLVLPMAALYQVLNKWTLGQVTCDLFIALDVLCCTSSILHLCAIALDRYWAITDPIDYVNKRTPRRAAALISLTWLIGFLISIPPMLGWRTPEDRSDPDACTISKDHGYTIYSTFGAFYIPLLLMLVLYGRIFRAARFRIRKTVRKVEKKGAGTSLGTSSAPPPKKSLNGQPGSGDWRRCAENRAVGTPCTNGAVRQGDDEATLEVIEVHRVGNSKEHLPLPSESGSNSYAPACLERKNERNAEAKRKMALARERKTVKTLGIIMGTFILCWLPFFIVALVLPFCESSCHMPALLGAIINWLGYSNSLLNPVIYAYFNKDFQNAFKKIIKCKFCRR
Outline: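 Whole rat brain minus brainstem and cerebellum, homogenized in 50 mM Tris pH 8.0 with 120 mM NaCl, 4 mM CaCl2 and 4 mM MgCl2. Membranes preincubated 10 min at 37 °C, then resuspended with 10 μM pargyline. Incubated in triplicate with 1 nM [3H]-8-OH-DPAT (0.1% ascorbic acid) for 15 min at 37 °C, then filtered. Nonspecific binding defined with 10 μM 5-HT. IC50 from semilog linear regression.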

D(2) dopamine receptor [23] = target: T3, D(2) dopamine receptor (Rattus norvegicus, UniProt P61169); assay: In vitro binding activity against dopamine receptor D2 from homogenized rat brain, using [3H]spiperone as the radioligand
T3 sequence (P61169 whole entry): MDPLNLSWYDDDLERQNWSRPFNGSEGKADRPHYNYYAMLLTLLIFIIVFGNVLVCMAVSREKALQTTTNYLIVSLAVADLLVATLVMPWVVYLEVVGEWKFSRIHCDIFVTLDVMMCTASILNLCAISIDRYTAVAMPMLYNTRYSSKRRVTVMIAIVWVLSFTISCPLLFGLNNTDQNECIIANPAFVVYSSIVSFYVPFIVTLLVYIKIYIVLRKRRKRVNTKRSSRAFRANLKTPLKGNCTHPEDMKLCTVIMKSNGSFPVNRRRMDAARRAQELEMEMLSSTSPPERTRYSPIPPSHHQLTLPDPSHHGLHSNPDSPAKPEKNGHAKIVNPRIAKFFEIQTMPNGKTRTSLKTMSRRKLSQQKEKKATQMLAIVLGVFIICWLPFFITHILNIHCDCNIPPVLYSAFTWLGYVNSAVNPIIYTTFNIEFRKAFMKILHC
Outline: (§3)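 Rat striatal membranes in 50 mM potassium phosphate buffer (pH 7.4 at 25 °C), pellets homogenized in 1300 volumes. Incubated with 0.5 nM [3H]spiperone (3 mg original tissue) for 10 min at 37 °C, then terminated by rapid vacuum filtration and counted by liquid scintillation. Nonspecific binding defined with 10 μM 6,7-ADTN; specific binding 70-80% of total.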

D(1A) dopamine receptor [24] = target: T1, D(1A) dopamine receptor; assay: In vitro binding activity against Dopamine receptor D1 from homogenized rat brain, using [3H]SCH-23390 as the radioligand; outline: as §1
D(1A) dopamine receptor [25] = target: T1, D(1A) dopamine receptor; assay: In vitro binding activity against dopamine D1 receptor from homogenized rat brain, using [3H]SCH-23390 as the radioligand; outline: as §1
D(2) dopamine receptor [26] = target: T3, D(2) dopamine receptor; assay: In vitro binding activity against Dopamine receptor D2 from homogenized rat brain, using [3H]spiperone as the radioligand; outline: as §3

`CN(C)[C@H]1CCc2ccc3[nH]ccc3c2C1` was tested, and the ED50 (Rattus norvegicus [1]) was 3.7 µmol/kg, the Motor activity (Rattus norvegicus [2]) was 22 accumulated counts 30min-1 and the ED50 (Rattus norvegicus [3]) was 8 µmol/kg. For the same compound, the ED50 (Rattus norvegicus [4]) was 3.7 µmol/kg, the ED50 (Rattus norvegicus [5]) was 3.7 µmol/kg and the ED50 (Rattus norvegicus [6]) was 4.2 µmol/kg. For the same compound, the IC50 (D(1A) dopamine receptor [7]) was 29.2 µM and the ED50 (Rattus norvegicus [8]) was 10 µmol/kg.
With `CN(C)[C@@H]1CCc2ccc3[nH]ccc3c2C1` the ED50 (Rattus norvegicus [1]) was 0.1 µmol/kg, the ED50 (Rattus norvegicus [3]) was 0.4 µmol/kg and the ED50 (Rattus norvegicus [4]) was 0.4 µmol/kg. For the same compound, the ED50 (Rattus norvegicus [5]) was 0.4 µmol/kg, the ED50 (Rattus norvegicus [6]) was 0.3 µmol/kg and the IC50 (D(1A) dopamine receptor [7]) was 20.4 µM. The Motor activity (Rattus norvegicus [9]) was 130 accumulated counts 30min-1 and the ED50 (Rattus norvegicus [10]) was 2 µmol/kg.
For `CCCN(CCC)[C@H]1CCc2cccc(O)c2C1`, the ED50 (Rattus norvegicus [11]) was 0.077 µmol/kg, the ED50 (Rattus norvegicus [12]) was “inactive” and the ED50 (Rattus norvegicus [13]) was 0.061 µmol/kg. For the same compound, the ED50 (Rattus norvegicus [14]) was “inactive”, the ED50 (Rattus norvegicus [15]) was 0.065 µmol/kg and the ED50 (Rattus norvegicus [16]) was “inactive”.
`CN(C)C1CCc2ccc3[nH]ccc3c2C1` (racemic) showed an ED50 (Rattus norvegicus [17]) of 0.4 µmol/kg, an ED50 (Rattus norvegicus [1]) of 0.2 µmol/kg and an ED50 (Rattus norvegicus [3]) of 0.4 µmol/kg. The ED50 (Rattus norvegicus [4]) was 0.3 µmol/kg, the Motor activity (Rattus norvegicus [18]) was 90 accumulated counts 30min-1 and the ED50 (Rattus norvegicus [6]) was 0.3 µmol/kg. It also gave an IC50 (D(1A) dopamine receptor [7]) of 19.7 µM and an ED50 (Rattus norvegicus [10]) of 4 µmol/kg.
For `CCCN(CCC)[C@@H]1CCc2ccc(O)cc2C1`, the ED50 (Rattus norvegicus [12]) was “inactive”, the ED50 (Rattus norvegicus [3]) was 0.011 µmol/kg and the ED50 (Rattus norvegicus [19]) was “inactive”. The ED50 (Rattus norvegicus [20]) was “inactive”, the ED50 (Rattus norvegicus [6]) was 0.0095 µmol/kg and the ED50 (Rattus norvegicus [21]) was “inactive”.
With `CCCN(CCC)[C@@H]1CCc2cccc(O)c2C1` the ED50 (Rattus norvegicus [11]) was 0.05 µmol/kg, the ED50 (Rattus norvegicus [12]) was “inactive” and the ED50 (Rattus norvegicus [13]) was 0.036 µmol/kg. For the same compound, the ED50 (Rattus norvegicus [14]) was “inactive”, the ED50 (Rattus norvegicus [15]) was 0.047 µmol/kg and the ED50 (Rattus norvegicus [16]) was “inactive”.
Work on `CCN(CC)C(=O)N[C@H]1C[C@@H]2c3cccc4[nH]cc(c34)C[C@H]2N(C)C1` [TERGURIDE] yielded an IC50 [22] of 0.025 µM, an IC50 (D(2) dopamine receptor [23]) of 0.004 µM and an IC50 (D(1A) dopamine receptor [24]) of 0.069 µM.
Work on `CCCN(CCC)C1CCc2cccc(O)c2C1` (racemic) [8-OH-DPAT] yielded an IC50 (D(1A) dopamine receptor [25]) greater than 100 µM and an IC50 (D(2) dopamine receptor [26]) of 5.76 µM.
